Assay results from ChEMBL document CHEMBL4431330, “3-Arylpropionylhydroxamic acid derivatives as Helicobacter pylori urease inhibitors: Synthesis, molecular docking and biological evaluation” (Bioorg Med Chem, 2016).
Calls of active or inactive are those of the source. The calls are words filed in the database; no cut-off is given here.

Legend:
[1] = target: T1, Urease subunit alpha/Urease subunit beta (Helicobacter pylori (strain ATCC 700392 / 26695) (Campylobacterpylori), UniProt P69996); assay: Inhibition of Helicobacter pylori urease using urea as substrate assessed as ammonia production after 50 mins by indophenol method; type: protein-complex assay
How it was run: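 Urease prepared from H. pylori grown 24 h at 37 °C in Brucella broth with 10% heat-inactivated horse serum under microaerobic conditions. Cells washed in PBS pH 7.4, sonicated with protease inhibitors, desalted on Sephadex G-25, stored in glycerol at 4 °C. Enzyme (10 U) pre-incubated with compound 50 min at 37 °C. Ammonia read by absorbance (indophenol method).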

[2] = target: T2, Urease subunit alpha/Urease subunit beta (Helicobacter pylori (strain ATCC 700392 / 26695) (Campylobacterpylori)) (UniProt P69996+P14916); assay: Mixed inhibition of Helicobacter pylori urease assessed as dissociation of enzyme-urea-inhibitor complex by non-linear fitting analysis
[3] = target: T1, Urease subunit alpha/Urease subunit beta; assay: Inhibition of Helicobacter pylori urease using urea as substrate assessed as inhibition constant for enzyme-urea-inhibitor complex by non-linear fitting analysis; type: protein-complex assay
How it was run: (§1)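 Urease came from H. pylori grown 24 h at 37 °C in Brucella broth with 10% heat-inactivated horse serum under microaerobic conditions. Washed cells were sonicated with protease inhibitors, desalted on Sephadex G-25, and stored in glycerol. Ammonia production rate (indophenol) was measured across urea gradients below 4 mM at each inhibitor level. V–[S] curves were fitted nonlinearly. Fitted constants b and c were plotted linearly against [I], and Ki and Ki′ were taken from the X-axis intercepts.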

[4] = Protein binding in rabbit plasma after 20 mins by ultra-filtration method; type: ADME, cell-free, Oryctolagus cuniculus; conditions: read-out: PPB (converted)
How it was run: (§2)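 Ultrafiltration, in triplicate. Compound was incubated with human plasma or freshly collected rabbit plasma for 20 min at 37 °C. Samples were then centrifuged through filter devices at 5000 r/min for 15 min at 37 °C. Initial plasma and ultrafiltrate were diluted 8-fold and read by UV-vis. Nonspecific membrane binding was corrected using PBS spiked at the same concentration. % bound = (1 − Cf/(C0(1−NBS)))×100.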

[5] = target: T1, Urease subunit alpha/Urease subunit beta; assay: Inhibition of Helicobacter pylori urease using urea as substrate assessed as inhibition constant for enzyme-inhibitor complex by non-linear fitting analysis; type: protein-complex assay; how it was run: as §1
[6] = Protein binding in human plasma after 20 mins by ultra-filtration method; type: ADME, cell-free; conditions: read-out: PPB (converted); how it was run: as §2
[7] = target: T2, Urease subunit alpha/Urease subunit beta (Helicobacter pylori (strain ATCC 700392 / 26695) (Campylobacterpylori)); assay: Potency index, ratio of acetohydroxamic acid IC50 to compound IC50 for Helicobacter pylori urease; type: protein-complex assay
How it was run: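 Ratio of the acetohydroxamic acid IC50 to the compound IC50. […] Ammonia formed from urea was then read by the Weatherburn indophenol method.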

[8] = target: T1, Urease subunit alpha/Urease subunit beta; assay: Substrate inhibition of Helicobacter pylori urease in presence of >4 mM urea by indophenol method; type: protein-complex assay
How it was run: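 No inhibitor. H. pylori urease velocity (indophenol ammonia read-out) was measured against a range of urea concentrations. Km and the substrate-inhibition constant Ksi were obtained by nonlinear least-squares fitting of V = Vmax[S]/(Km + [S] + [S]²/Ksi).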

T2 sequence (P14916 whole entry, looked up): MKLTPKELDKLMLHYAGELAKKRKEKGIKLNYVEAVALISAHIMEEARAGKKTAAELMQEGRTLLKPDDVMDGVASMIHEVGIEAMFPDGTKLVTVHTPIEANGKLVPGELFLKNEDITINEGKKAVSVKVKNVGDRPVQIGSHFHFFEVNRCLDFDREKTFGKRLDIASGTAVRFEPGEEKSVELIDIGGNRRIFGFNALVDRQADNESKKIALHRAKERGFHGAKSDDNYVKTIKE
T2 sequence (P69996 whole entry, looked up): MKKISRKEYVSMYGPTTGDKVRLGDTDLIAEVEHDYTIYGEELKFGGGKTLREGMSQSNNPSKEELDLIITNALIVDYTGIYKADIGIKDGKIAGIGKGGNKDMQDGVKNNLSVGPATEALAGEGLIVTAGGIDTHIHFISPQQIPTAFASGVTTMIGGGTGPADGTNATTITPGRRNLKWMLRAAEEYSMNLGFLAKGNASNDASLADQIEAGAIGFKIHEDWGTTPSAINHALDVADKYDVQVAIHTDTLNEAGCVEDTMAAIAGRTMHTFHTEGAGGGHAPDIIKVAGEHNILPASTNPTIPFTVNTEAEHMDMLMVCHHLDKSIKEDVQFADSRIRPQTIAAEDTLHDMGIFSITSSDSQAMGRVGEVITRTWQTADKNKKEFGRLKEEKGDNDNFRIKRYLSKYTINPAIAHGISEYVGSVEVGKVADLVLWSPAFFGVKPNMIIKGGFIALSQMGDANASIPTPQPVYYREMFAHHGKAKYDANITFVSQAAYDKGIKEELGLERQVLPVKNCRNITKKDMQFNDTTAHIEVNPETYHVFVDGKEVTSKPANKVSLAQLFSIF
T1 sequence (P69996 whole entry): as the sequence (P69996 whole entry, looked up) above
T1 sequence (P14916 whole entry, further chain): as the sequence (P14916 whole entry, looked up) above

Row | Compound | IC50 [1] [µM] | other results
1 | CN(O)C(=O)CC(O)c1ccc(OCc2ccccc2)c(OCc2ccccc2)c1 (stereo not drawn) | 376 | 
2 | CN(O)C(=O)CC(O)c1ccc(N(C)C)cc1 (stereo not drawn) | 287 | 
3 | CN(O)C(=O)CC(O)c1cccc(Cl)c1Cl (stereo not drawn) | 95.8 | 
4 | CN(O)C(=O)CC(O)c1cccc(Br)c1 (stereo not drawn) | 78.2 | 
5 | COc1ccc(C(O)CC(=O)N(C)O)cc1OC (stereo not drawn) | 405 | 
6 | CN(O)C(=O)CC(O)c1ccc(F)cc1 (stereo not drawn) | 77.2 | 
7 | CN(O)C(=O)CC(O)c1ccc(Br)cc1 (stereo not drawn) | 97.6 | 
8 | COc1cccc(C(O)CC(=O)N(C)O)c1 (stereo not drawn) | 89.2 | 
9 | CC(=O)NO [ACETOHYDROXAMIC ACID] | 23.8 | 
10 | CN(O)C(=O)CC(O)c1ccc(Cl)cc1Cl (stereo not drawn) | 367 | 
11 | CN(O)C(=O)CC(O)c1ccccc1Cl (stereo not drawn) | 56.6 | 
12 | CN(O)C(=O)CC(O)c1ccc(OCc2ccccc2)cc1 (stereo not drawn) | 198 | 
13 | CN(O)C(=O)CC(O)c1ccc(Cl)c(Cl)c1 (stereo not drawn) | 90.4 | 
14 | CN(O)C(=O)CC(O)c1c(Cl)cccc1Cl (stereo not drawn) | 77.9 | 
15 | CN(O)C(=O)CC(O)c1cccc(Cl)c1 (stereo not drawn) | 48 | 
16 | CN(O)C(=O)CC(O)c1cccc(F)c1 (stereo not drawn) | 71.2 | 
17 | CN(O)C(=O)CC(O)c1cc(Cl)ccc1O (stereo not drawn) | 30.5 | 
18 | COc1cc(C(O)CC(=O)N(C)O)ccc1OCc1ccccc1 (stereo not drawn) | 258 | 
19 | O=C(CC(O)c1cc(Cl)ccc1O)NO (stereo not drawn) | 1.1 | inhibition [2]: Active; Ki [3]: 1.21 µM; fraction unbound at 20 min [4]: 0.548; Ki [5]: 4.79 µM; fraction unbound at 20 min [6]: 0.472; Ratio IC50 [7]: > 20
20 | CN(O)C(=O)CC(O)c1ccc(Cl)cc1 (stereo not drawn) | 87.4 | 
21 | COc1ccccc1C(O)CC(=O)N(C)O (stereo not drawn) | 84 | 
22 | NC(N)=O [UREA] |  | Ki [8]: 6470 µM
23 | O=C(CC(O)c1ccc(Cl)cc1Cl)NO (stereo not drawn) | 13.4 | 
24 | COc1ccc(C(O)CC(=O)N(C)O)cc1 (stereo not drawn) | 328 | 
25 | O=C(CC(O)c1cc(Cl)ccc1OCc1ccccc1)NO (stereo not drawn) | 0.15 | inhibition [2]: Active; Ki [3]: 0.373 µM; fraction unbound at 20 min [4]: 0.562; Ki [5]: 0.404 µM; fraction unbound at 20 min [6]: 0.626; Ratio IC50 [7]: > 20
26 | CN(O)C(=O)CC(O)c1cc(Cl)ccc1OCc1ccccc1 (stereo not drawn) | 26.2 | 
